Assays:
Assay type in all cases: functional
[1] = test system: Cavia porcellus; experiment: Bronchodilatory activity in iv dosed Hartley guinea pig assessed as inhibition of histamine-induced spasm administered 3 to 4 times at 15 mins interval starting 2 mins post challenge
Outline: (§1)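 Hartley guinea pigs (either sex, 250-500 g) under urethane (1.5 g/kg ip) plus iv gallamine, artificially ventilated. Histamine was infused iv for 12 s every 5 min to raise tracheal pressure 20-50 cm water. Salts were given iv in water and esters in 10% aqueous ethanol, 3-4 log-spaced doses. Read-out was % variation in spasm amplitude versus control; ED50 (-50%) by semilog regression; ≥4 animals.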

[2] = test system: Cavia porcellus; experiment: Bronchodilatory activity in iv dosed Hartley guinea pig assessed as inhibition of serotonin-induced spasm administered 3 to 4 times at 15 mins interval starting 2 mins post challenge
Outline: (§2)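 Serotonin (7.5-30 μg/kg iv, 12-s injections every 5 min) induced bronchospasm (20-50 cm water rise) in ventilated, urethane/gallamine-treated Hartley guinea pigs (250-500 g). After three matched control spasms, test agent was given iv over 1 min 2 min later, repeated at 15-min intervals, 3-4 log doses. Water was the vehicle for salts and 10% aqueous ethanol for esters. Intratracheal pressure was recorded; ED50 from semilog regression of % variation; ≥4 animals.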

[3] = test system: Cavia porcellus; experiment: Bronchodilatory activity in iv dosed Hartley guinea pig assessed as inhibition of acetylcholine-induced spasm administered 3 to 4 times at 15 mins interval starting 2 mins post challenge
Outline: (§3)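 Urethane-anesthetized (1.5 g/kg ip), gallamine-curarized Hartley guinea pigs (either sex, 250-500 g), ventilated at 60 strokes/min. Acetylcholine (40-150 μg/kg, 12-s iv infusions every 5 min) set to raise tracheal pressure 20-50 cm water. Compounds (sodium salts in water; esters in 10% aqueous ethanol) given iv over 1 min. Spasm amplitude expressed as % variation from control. ED50 from semilog regression; ≥4 animals.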

[4] = test system: Cavia porcellus; experiment: Bronchodilatory activity in Hartley guinea pig assessed as inhibition of serotonin-induced spasm at 3.2 mg/kg, iv administered 3 to 4 times at 15 mins interval starting 2 mins post challenge; outline: as §2
[5] = test system: Cavia porcellus; experiment: Bronchodilatory activity in Hartley guinea pig assessed as inhibition of histamine-induced spasm at 3.2 mg/kg, iv administered 3 to 4 times at 15 mins interval starting 2 mins post challenge; outline: as §1
[6] = test system: Cavia porcellus; experiment: Bronchodilatory activity in Hartley guinea pig assessed as inhibition of acetylcholine-induced spasm at 3.2 mg/kg, iv administered 3 to 4 times at 15 mins interval starting 2 mins post challenge; outline: as §3
[7] = test system: Cavia porcellus; experiment: Bronchodilatory activity in iv dosed Hartley guinea pig assessed as lowest dose required for >/= 50% inhibition of serotonin-induced spasm administered 3 to 4 times at 15 mins interval starting 2 mins post challenge; outline: as §2
[8] = test system: Cavia porcellus; experiment: Bronchodilatory activity in iv dosed Hartley guinea pig assessed as lowest dose required for >/= 50% inhibition of histamine-induced spasm administered 3 to 4 times at 15 mins interval starting 2 mins post challenge; outline: as §1
[9] = test system: Cavia porcellus; experiment: Bronchodilatory activity in iv dosed Hartley guinea pig assessed as lowest dose required for >/= 50% inhibition of acetylcholine-induced spasm administered 3 to 4 times at 15 mins interval starting 2 mins post challenge; outline: as §3

Compound: CCCCC[C@](C)(O)/C=C/C1CCC(=O)[C@@H]1CCCCOCC(=O)OCC (mixture of isomers)
- ED50 [1]: 282 µg/kg
- ED50 [2]: 78.8 µg/kg
- ED50 [3]: 618 µg/kg

Compound: CCCCC[C@H](O)/C=C/C1CCC(=O)[C@@H]1CCCCCCC(=O)O (mixture of isomers)
- ED50 [1]: 3.4 µg/kg
- ED50 [2]: 397 µg/kg
- ED50 [3]: > 32 µg/kg

Compound: CCCCC(C)(C)[C@H](O)/C=C/C1CCC(=O)[C@@H]1CCCCCCC(=O)O (mixture of isomers)
- ED50 [1]: 4.17 µg/kg
- ED50 [2]: 25.9 µg/kg
- ED50 [3]: 42.9 µg/kg

Compound: CCCCC(C)(C)[C@@H](O)/C=C/C1CCC(=O)[C@@H]1CCCCCCC(=O)O (mixture of isomers)
- ED50 [1]: 107 µg/kg
- ED50 [2]: 19 µg/kg
- ED50 [3]: 135 µg/kg

Compound: CCCCC(C)(C)[C@H](O)/C=C/C1CCC(=O)[C@@H]1CCCCCC(C)C(=O)O (mixture of isomers)
- inhibition in vivo at 3.2 mg/kg [4]: < 50%
- inhibition in vivo at 3.2 mg/kg [5]: < 50%
- inhibition in vivo at 3.2 mg/kg [6]: < 50%

Compound: CCCCC(C)(C)[C@@H](O)/C=C/C1CCC(=O)[C@@H]1CCCCCC(C)C(=O)O (mixture of isomers)
- inhibition in vivo at 3.2 mg/kg [4]: < 50%
- inhibition in vivo at 3.2 mg/kg [5]: < 50%
- inhibition in vivo at 3.2 mg/kg [6]: < 50%

Compound: CCCCC(C)(C)[C@H](O)/C=C/C1CCC(=O)[C@@H]1CCCCCC(C(=O)OCC)c1ccccc1 (mixture of isomers)
- inhibition in vivo at 3.2 mg/kg [4]: < 50%
- inhibition in vivo at 3.2 mg/kg [5]: < 50%
- inhibition in vivo at 3.2 mg/kg [6]: < 50%

Compound: CCCCC(C)(C)[C@@H](O)/C=C/C1CCC(=O)[C@@H]1CCCCCC(C(=O)OCC)c1ccccc1 (mixture of isomers)
- inhibition in vivo at 3.2 mg/kg [4]: < 50%
- inhibition in vivo at 3.2 mg/kg [5]: < 50%
- inhibition in vivo at 3.2 mg/kg [6]: < 50%

Compound: CCCCC(C)(C)[C@H](O)/C=C/C1CCC(=O)[C@@H]1CCCCCC(C(=O)O)c1ccccc1 (mixture of isomers)
- inhibition in vivo at 3.2 mg/kg [4]: < 50%
- inhibition in vivo at 3.2 mg/kg [5]: < 50%
- inhibition in vivo at 3.2 mg/kg [6]: < 50%

Compound: CCCCC(C)(C)[C@@H](O)/C=C/C1CCC(=O)[C@@H]1CCCCCC(C(=O)O)c1ccccc1 (mixture of isomers)
- inhibition in vivo at 3.2 mg/kg [4]: < 50%
- inhibition in vivo at 3.2 mg/kg [5]: < 50%
- inhibition in vivo at 3.2 mg/kg [6]: < 50%

Compound: CCCCC(C)(C)[C@H](O)/C=C/C1CCC(=O)[C@@H]1CCCCOCC(=O)OCC (mixture of isomers)
- ED50 [1]: 69.6 µg/kg
- ED50 [2]: 123 µg/kg
- ED50 [3]: 96.7 µg/kg

Compound: CCCCC(C)(C)[C@@H](O)/C=C/C1CCC(=O)[C@@H]1CCCCOCC(=O)OCC (mixture of isomers)
- ED50 [1]: 194 µg/kg
- ED50 [2]: 209 µg/kg
- ED50 [3]: 349 µg/kg

Compound: CCCCC(C)(C)[C@H](O)/C=C/C1CCC(=O)[C@@H]1CCCCOCC(=O)O (mixture of isomers)
- ED50 [2]: 185 µg/kg
- ED50 [3]: 550 µg/kg

Compound: CCCCC(C)(C)[C@@H](O)/C=C/C1CCC(=O)[C@@H]1CCCCOCC(=O)O (mixture of isomers)
- ED50 [1]: 373 µg/kg
- ED50 [3]: 558 µg/kg
- ED50 [7]: 32 µg/kg

Compound: CCCCC(C)[C@H](O)/C=C/C1CCC(=O)[C@@H]1CCCCCCC(=O)OCC (mixture of isomers)
- ED50 [8]: 32000 µg/kg
- inhibition in vivo at 3.2 mg/kg [6]: < 50%
- ED50 [7]: 320 µg/kg

Compound: CCCCC(C)[C@@H](O)/C=C/C1CCC(=O)[C@@H]1CCCCCCC(=O)OCC (mixture of isomers)
- ED50 [2]: 99.3 µg/kg
- ED50 [8]: 32000 µg/kg
- ED50 [3]: 396 µg/kg

Compound: CCCCC(C)[C@H](O)/C=C/C1CCC(=O)[C@@H]1CCCCCCC(=O)O (mixture of isomers)
- ED50 [2]: 346 µg/kg
- ED50 [8]: 320 µg/kg
- ED50 [3]: > 320 µg/kg

Compound: CCCCC(C)[C@@H](O)/C=C/C1CCC(=O)[C@@H]1CCCCCCC(=O)O (mixture of isomers)
- ED50 [1]: 73.2 µg/kg
- ED50 [2]: 7.01 µg/kg
- ED50 [3]: 9.89 µg/kg

Compound: CCCCC(C)[C@H](O)/C=C/C1CCC(=O)[C@@H]1C/C=C\CCCC(=O)OCC (mixture of isomers)
- ED50 [1]: 65700 µg/kg
- ED50 [2]: 179000 µg/kg
- inhibition in vivo at 3.2 mg/kg [6]: < 50%

Compound: CCCCC(C)[C@@H](O)/C=C/C1CCC(=O)[C@@H]1C/C=C\CCCC(=O)OCC (mixture of isomers)
- ED50 [1]: 1.37 µg/kg
- ED50 [2]: 9.65 µg/kg
- ED50 [3]: > 320 µg/kg

Compound: CCCCC(C)[C@H](O)/C=C/C1CCC(=O)[C@@H]1C/C=C\CCCC(=O)O (mixture of isomers)
- ED50 [1]: 108000 µg/kg
- ED50 [2]: 1.35 µg/kg
- ED50 [3]: 1.63 µg/kg

Compound: CCCCC(C)[C@@H](O)/C=C/C1CCC(=O)[C@@H]1C/C=C\CCCC(=O)O (mixture of isomers)
- ED50 [1]: 2.99 µg/kg
- ED50 [2]: 39.9 µg/kg
- ED50 [3]: 87.5 µg/kg

Compound: CCCCC(CC)[C@H](O)/C=C/C1CCC(=O)[C@@H]1CCCCCCC(=O)OCC (mixture of isomers)
- ED50 [2]: 1.11e+09 µg/kg
- ED50 [8]: 32 µg/kg
- ED50 [3]: 145 µg/kg

Compound: CCCCC(CC)[C@@H](O)/C=C/C1CCC(=O)[C@@H]1CCCCCCC(=O)OCC (mixture of isomers)
- ED50 [1]: 2.7e+09 µg/kg
- ED50 [2]: 1.74e+09 µg/kg
- inhibition in vivo at 3.2 mg/kg [6]: < 50%

Compound: CCCCC(CC)[C@H](O)/C=C/C1CCC(=O)[C@@H]1CCCCCCC(=O)O (mixture of isomers)
- ED50 [2]: 9.77 µg/kg
- ED50 [8]: 32 µg/kg
- ED50 [3]: 113 µg/kg

Compound: CCCCC(CC)[C@@H](O)/C=C/C1CCC(=O)[C@@H]1CCCCCCC(=O)O (mixture of isomers)
- ED50 [2]: > 3.2 µg/kg
- ED50 [8]: 32 µg/kg
- inhibition in vivo at 3.2 mg/kg [6]: < 50%

Compound: CCCCC(CC)[C@H](O)/C=C/C1CCC(=O)[C@@H]1C/C=C\CCCC(=O)O (mixture of isomers)
- ED50 [2]: 79.1 µg/kg
- inhibition in vivo at 3.2 mg/kg [5]: < 50%
- inhibition in vivo at 3.2 mg/kg [6]: < 50%

Compound: CCCCC(CC)[C@@H](O)/C=C/C1CCC(=O)[C@@H]1C/C=C\CCCC(=O)O (mixture of isomers)
- ED50 [2]: 2.21e+09 µg/kg
- inhibition in vivo at 3.2 mg/kg [5]: < 50%
- inhibition in vivo at 3.2 mg/kg [6]: < 50%

Compound: CCCCC[C@](C)(O)/C=C/C1CCC(=O)[C@@H]1CCCCCCC(=O)O (mixture of isomers)
- ED50 [1]: 4.24 µg/kg
- ED50 [9]: 3.2 µg/kg
- ED50 [2]: 6.99 µg/kg

Compound: CCCCC[C@](C)(O)/C=C/C1CCC(=O)[C@@H]1CCCCOCC(=O)O (mixture of isomers)
- ED50 [1]: 25.6 µg/kg
- ED50 [2]: 121 µg/kg
- ED50 [3]: 73.7 µg/kg
